Results published in ChEMBL document CHEMBL4196022, “Alkynyl-containing phenylthiazoles: Systemically active antibacterial agents effective against methicillin-resistant Staphylococcus aureus (MRSA)” (Eur J Med Chem, 2018).
Converted amounts (≈) assume the structure as drawn. The source made the active and inactive calls. The rule behind the calls is not given here.

Tests used:
Staphylococcus aureus [1] = assay: Antibacterial activity against methicillin-resistant Staphylococcus aureus NRS107 after 20 hrs by broth microdilution assay; format: functional; conditions: NRS107, 20 h
Outline: (§1)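 Broth microdilution per CLSI in cation-adjusted Mueller Hinton broth. Compounds serially diluted, in triplicate. Incubation at 37 °C for at least 20 hours. MIC taken as the lowest concentration with no visible bacterial growth.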

Staphylococcus aureus [2] = assay: Bactericidal activity against methicillin-resistant Staphylococcus aureus USA300 up to 18 hrs by broth microdilution assay; format: functional; conditions: USA300, 18 h, read-out: MBC99.9
Staphylococcus aureus [3] = assay: Antibacterial activity against methicillin-resistant Staphylococcus aureus NRS119 after 20 hrs by broth microdilution assay; format: functional; conditions: NRS119, 20 h; outline: as §1
Staphylococcus aureus [4] = assay: Bactericidal activity against methicillin-resistant Staphylococcus aureus NRS119 up to 18 hrs by broth microdilution assay; format: functional; conditions: NRS119, 18 h, read-out: MBC99.9
Staphylococcus aureus [5] = assay: Antibacterial activity against methicillin-resistant Staphylococcus aureus NRS123 (USA400) after 20 hrs by broth microdilution assay; format: functional; outline: as §1
Staphylococcus aureus [6] = assay: Bactericidal activity against methicillin resistant Staphylococcus aureus NRS123 (USA400) up to 18 hrs by broth microdilution assay; format: functional; conditions: read-out: MBC99.9
Staphylococcus aureus [7] = assay: Antibacterial activity against vancomycin-resistant Staphylococcus aureus VRS10 after 20 hrs by broth microdilution assay; format: functional; conditions: VRS10, 20 h; outline: as §1
Staphylococcus aureus [8] = assay: Bactericidal activity against methicillin resistant vancomycin-resistant Staphylococcus aureus VRS10 up to 18 hrs by broth microdilution assay; format: functional; conditions: VRS10, 18 h, read-out: MBC99.9
Staphylococcus aureus [9] = assay: Antibacterial activity against vancomycin-resistant Staphylococcus aureus VRS11a after 20 hrs by broth microdilution assay; format: functional; outline: as §1
Staphylococcus aureus [10] = assay: Bactericidal activity against methicillin resistant vancomycin-resistant Staphylococcus aureus VRS11a up to 18 hrs by broth microdilution assay; format: functional; conditions: read-out: MBC99.9
Staphylococcus aureus [11] = assay: Antibacterial activity against vancomycin-resistant Staphylococcus aureus VRS12 after 20 hrs by broth microdilution assay; format: functional; conditions: VRS12, 20 h; outline: as §1
Staphylococcus aureus [12] = assay: Bactericidal activity against methicillin resistant vancomycin-resistant Staphylococcus aureus VRS12 up to 18 hrs by broth microdilution assay; format: functional; conditions: VRS12, 18 h, read-out: MBC99.9
Outline: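 MBC set up from the MIC plates. Aliquots from wells with no growth spotted onto tryptic soy agar and incubated at 37 °C for at least 18 hours. MBC taken as the lowest concentration giving 99.9% inhibition of bacterial growth.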

Staphylococcus aureus [13] = assay: Potency index, ratio of vancomycin MIC to compound MIC for antibacterial activity against vancomycin-resistant Staphylococcus aureus VRS10; format: functional
Staphylococcus aureus [14] = assay: Potency index, ratio of vancomycin MIC to compound MIC for antibacterial activity against vancomycin-resistant Staphylococcus aureus VRS11a; format: functional
Staphylococcus aureus [15] = assay: Potency index, ratio of vancomycin MIC to compound MIC for antibacterial activity against vancomycin-resistant Staphylococcus aureus VRS12; format: functional
Staphylococcus aureus [16] = assay: Ratio of MBC to MIC for methicillin-resistant Staphylococcus aureus USA300; format: functional
Outline: (§2)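 MBC/MIC ratio. […] MBC by plating no-growth wells onto tryptic soy agar at 37 °C for at least 18 h; taken as the concentration giving 99.9% growth inhibition.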

Staphylococcus aureus [17] = assay: Ratio of MBC to MIC for methicillin-resistant Staphylococcus aureus NRS107; format: functional; outline: as §2
Staphylococcus aureus [18] = assay: Ratio of MBC to MIC for methicillin-resistant Staphylococcus aureus NRS119; format: functional; outline: as §2
Staphylococcus aureus [19] = assay: Ratio of MBC to MIC for methicillin-resistant Staphylococcus aureus NRS123 (USA400); format: functional; outline: as §2
Staphylococcus aureus [20] = assay: Ratio of MBC to MIC for vancomycin-resistant Staphylococcus aureus VRS10; format: functional; outline: as §2
Staphylococcus aureus [21] = assay: Ratio of MBC to MIC for vancomycin-resistant Staphylococcus aureus VRS11a; format: functional; outline: as §2
Staphylococcus aureus [22] = assay: Ratio of MBC to MIC for vancomycin-resistant Staphylococcus aureus VRS12; format: functional; outline: as §2
Staphylococcus aureus [23] = assay: Bactericidal activity against methicillin-resistant Staphylococcus aureus NRS123 (USA400) at 4 times MIC after 24 hrs by time kill assay; format: functional, organism-based
J774 = assay: Cytotoxicity against mouse J774 cells assessed as reduction in cell viability up to 16 ug/ml after 24 hrs by MTS assay; format: cell-based; conditions: j774, 24 h
Outline: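 J774 murine macrophages were grown in DMEM with 10% FBS at 37 °C, 5% CO2. Compounds were tested at 8, 16 and 32 μg/mL in triplicate for 24 h, with a DMSO-matched control. MTS was added for 4 h and absorbance read at 490 nm. Viability is given as % of DMSO control (mean ± SD); Student t-test with Holm-Sidak test.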

Staphylococcus aureus [24] = assay: Antibacterial activity against methicillin-resistant Staphylococcus aureus NRS123 (USA400) infected in mouse J774 cells at 16 ug/ml after 24 hrs; format: functional, organism-based
Outline: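 J774 macrophages grown in DMEM with 10% FBS at 37 °C, 5% CO2. Infected with USA400 at MOI ~100:1 for 1 h, then washed with gentamicin 50 μg/mL. Treated in triplicate wells for 24 h, washed with gentamicin again and lysed with 0.1% Triton X-100. Lysate plated on tryptic soy agar for 18–22 h; CFU/mL counted.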

HRT-18 cell line = assay: Cytotoxicity against human HRT18 cells assessed as reduction in cell viability up to 32 ug/ml after 2 hrs by MTS assay; format: cell-based; conditions: hrt-18, 2 h
[25] = Selectivity index, ratio of toxic concentration for human HRT18 cells to MIC for methicillin-resistant Staphylococcus aureus; format: toxicity; conditions: read-out: Selectivity Index
Staphylococcus aureus [26] = assay: Antibacterial activity against methicillin-resistant Staphylococcus aureus USA300 infected in Caenorhabditis elegans AU37 assessed as reduction in bacterial burden at 20 ug/ml after 18 hrs relative to control; format: functional; design: scale not given: the % may be the effect or the level left
Outline: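 L4-stage C. elegans AU37 infected on USA300 lawns for 6 h and washed with M9 buffer. 25–30 worms per well exposed to 20 μg/mL for 18 h, in triplicate. Worms then lysed and plated on TSA with 5 μg/mL nalidixic acid for 17 h at 37 °C. CFU per worm expressed as % reduction versus PBS.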

Staphylococcus aureus [27] = assay: Antibacterial activity against methicillin-resistant Staphylococcus aureus USA300 in Balb/c mouse skin infection model assessed as reduction in bacterial burden in wounded skin area at 2% administered topically twice daily for 5 consecutive days measured 12 hrs post last dose relative to control; format: functional; design: scale not given: the % may be the effect or the level left
Outline: (§3)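 Female Balb/c mice, 8 weeks old, n=5 per group. Intradermal injection of 40 μL of 1.32×10^9 CFU/mL USA300; a wound formed by ~66 h. Treated topically with a 2% suspension in petroleum jelly twice daily for 5 days; the vehicle group served as control. Wounds excised 12 h after the last dose, homogenized in PBS and plated on mannitol salt agar; sites also observed for redness and swelling.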

Staphylococcus aureus [28] = assay: Bactericidal activity against methicillin-resistant Staphylococcus aureus USA300 at 4 times MIC after 24 hrs by time kill assay; format: functional, organism-based
Mus musculus [29] = assay: Induction of inflammation in Balb/c mouse infected with methicillin-resistant Staphylococcus aureus USA300 assessed as redness around wounded skin area at 2% administered topically twice daily for 5 consecutive days measured 12 hrs post last dose relative to control; format: organism-based; conditions: in vivo, topical_or_ocular; outline: as §3
Mus musculus [30] = assay: Induction of inflammation in Balb/c mouse infected with methicillin-resistant Staphylococcus aureus USA300 assessed as swelling around wounded skin area at 2% administered topically twice daily for 5 consecutive days measured 12 hrs post last dose; format: organism-based; conditions: in vivo, topical_or_ocular; outline: as §3
Mus musculus [31] = assay: Toxicity in wounded skin area of Balb/c mouse infected with methicillin-resistant Staphylococcus aureus USA300 at 2% administered topically twice daily for 5 consecutive days measured 12 hrs post last dose; format: organism-based; conditions: in vivo, topical_or_ocular; outline: as §3
Staphylococcus aureus [32] = assay: Antibacterial activity against methicillin-resistant Staphylococcus aureus USA300 after 20 hrs by broth microdilution assay; format: functional; conditions: USA300, 20 h; outline: as §1
Staphylococcus aureus [33] = assay: Bactericidal activity against methicillin-resistant Staphylococcus aureus NRS107 up to 18 hrs by broth microdilution assay; format: functional; conditions: NRS107, 18 h, read-out: MBC99.9
Staphylococcus aureus [34] = assay: Inhibition of UPPS/UPPP in vancomycin-resistant Staphylococcus aureus VRS10 assessed as potentiation of vancomycin-induced antibacterial activity by measuring fold reduction in vancomycin MIC at 0.5 times MIC preincubated for 30 mins followed by vancomycin addition measured after 20 to 22 hrs by broth microdilution assay relative to control
Outline: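 VRS10 suspension pre-exposed to compound at ½ × MIC for 30 min at room temperature. […] Incubation at 37 °C for 20–22 h before the MIC was read; untreated bacteria served as control.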

| SMILES | MIC (Staphylococcus aureus [1]) [µg/mL] | MBC (Staphylococcus aureus [2]) [µg/mL] | MIC (Staphylococcus aureus [3]) [µg/mL] | MBC (Staphylococcus aureus [4]) [µg/mL] | MIC (Staphylococcus aureus [5]) [µg/mL] | MBC (Staphylococcus aureus [6]) [µg/mL] | MIC (Staphylococcus aureus [7]) [µg/mL] | MBC (Staphylococcus aureus [8]) [µg/mL] | MIC (Staphylococcus aureus [9]) [µg/mL] | MBC (Staphylococcus aureus [10]) [µg/mL] | MIC (Staphylococcus aureus [11]) [µg/mL] | MBC (Staphylococcus aureus [12]) [µg/mL] | Ratio (Staphylococcus aureus [13]) | Ratio (Staphylococcus aureus [14]) | Ratio (Staphylococcus aureus [15]) | Ratio (Staphylococcus aureus [16]) | Ratio (Staphylococcus aureus [17]) | Ratio (Staphylococcus aureus [18]) | Ratio (Staphylococcus aureus [20]) | Ratio (Staphylococcus aureus [21]) | further results |
| --- | --- | --- | --- | --- | --- | --- | --- | --- | --- | --- | --- | --- | --- | --- | --- | --- | --- | --- | --- | --- | --- |
| CCCCCC#Cc1ccc(-c2nc(C)c(/C(C)=N/NC(=N)N)s2)cc1 | 2 (≈ 5.44 µM) | 4 (≈ 10.9 µM) | 2 (≈ 5.44 µM) | 2 (≈ 5.44 µM) | 2 (≈ 5.44 µM) | 2 (≈ 5.44 µM) | 2 (≈ 5.44 µM) | 2 (≈ 5.44 µM) | 1 (≈ 2.72 µM) | 2 (≈ 5.44 µM) | 2 (≈ 5.44 µM) | 2 (≈ 5.44 µM) | >100 | >100 | 8 | <=3 | <=3 | <=3 | <=3 | <=3 | Ratio (Staphylococcus aureus [19]): <=3; Ratio (Staphylococcus aureus [22]): <=3; Activity (Staphylococcus aureus [23]): Active; Activity (J774): Non-Toxic; Activity (Staphylococcus aureus [24]): Active; Activity (HRT-18 cell line): Non-Toxic; selectivity ratio [25]: 7 to 31; Activity (Staphylococcus aureus [26]): 90%; Activity (Staphylococcus aureus [27]): 71%; Activity (Staphylococcus aureus [28]): Active; Activity (Mus musculus [29]): Non-Toxic; Activity (Mus musculus [30]): Non-Toxic; Activity (Mus musculus [31]): Non-Toxic |
| C/C(=N\NC(=N)N)c1sc(-c2ccc(C#Cc3ccccc3)cc2)nc1C | 2 (≈ 5.35 µM) | 1 (≈ 2.68 µM) | 1 (≈ 2.68 µM) | 2 (≈ 5.35 µM) | 1 (≈ 2.68 µM) | 4 (≈ 10.7 µM) | 1 (≈ 2.68 µM) | 2 (≈ 5.35 µM) | 1 (≈ 2.68 µM) | 2 (≈ 5.35 µM) | 2 (≈ 5.35 µM) | 2 (≈ 5.35 µM) | >100 | >100 | 8 | <=3 | <=3 | <=3 | <=3 | <=3 | MIC (Staphylococcus aureus [32]): 1 µg/mL (≈ 2.68 µM); MBC (Staphylococcus aureus [33]): 2 µg/mL (≈ 5.35 µM); Ratio (Staphylococcus aureus [19]; read-out: Ratio): 4; Ratio (Staphylococcus aureus [22]): <=3; Activity (HRT-18 cell line): Non-Toxic; selectivity ratio [25]: 7 to 31; fold change (FC) (Staphylococcus aureus [34]): 512 |
